Test results from ChEMBL document CHEMBL4190213, “Naphthoquinones of Sinningia reitzii and Anti-inflammatory/Antinociceptive Activities of 8-Hydroxydehydrodunnione” (J Nat Prod, 2017).
Activity calls are given as the source filed them.

Key:
[1] = test system: Mus musculus; test: Toxicity in Swiss mouse assessed as motor impairment at 5 mg/kg, sc incubated for 15 mins measured for 180 secs by rotarod test; assay type: organism-based; conditions: in vivo, 0.05 h
Method in brief: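 Male Swiss mice (25−35 g) were preselected for staying at least 60 s on a Rotarod at 22 rpm (one of three trials). Diazepam was given at 5.0 mg/kg s.c. as the positive control. Local intraplantar treatments (15 pg/paw, or 20 μL vehicle of 0.1% Tween 20) were tested 3 h later. The Rotarod task lasted 180 s, n = 6.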

[2] = test system: Mus musculus; test: Antiinflammatory activity in Swiss mouse assessed as inhibition of carrageenan-induced paw edema 30 ng/paw administered as intraplantar injection pretreated for 1 hr followed by carrageenan challenge measured after 1 to 4 hrs; assay type: functional, organism-based
Method in brief: (§1)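 Male Swiss mice, 25−35 g, given an intraplantar pretreatment in 0.1% Tween 20 vehicle. The right hind paw then received carrageenan, 300 μg in 50 μL sterile 0.9% saline, given subcutaneously; the contralateral paw received saline only. Paw thickness was read by digital micrometer 1 h before and 1, 2 and 4 h after carrageenan. The result is the thickness difference in μm; mean ± SEM, 5−8 animals.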

[3] = test system: Mus musculus; test: Antinociceptive activity in carrageenan-induced Swiss mouse model of mechanical hyperalgesia administered as intraplantar injection pretreated for 15 mins followed by carrageenan challenge after 3 hrs by Von Frey filament assay; assay type: functional, organism-based
Method in brief: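 Male Swiss mice were acclimatized 1 h on a wire mesh platform and given a basal von Frey up-and-down test (six measurements, 50% withdrawal threshold). Intraplantar treatment followed, 5−50 pg into the right paw, vehicle 0.1% Tween 20 in saline, 20 μL. After 15 min, carrageenan 300 μg/paw in 20 μL went into the right hindpaw. The threshold was remeasured at 3 h; mean ± SEM, 5−8 animals.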

[4] = test system: Mus musculus; test: Antinociceptive activity in dibutyryl cyclic AMP-induced Swiss mouse model of mechanical hyperalgesia at 15 pg/paw administered as intraplantar injection pretreated for 15 mins followed by dibutyryl cyclic AMP challenge after 3 hrs by Von Frey filament assay; assay type: functional, organism-based
Method in brief: (§2)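 Male Swiss mice received intraplantar pretreatment, vehicle 20 μL of 0.1% Tween 20. After 15 min the right paw was injected with PGE2 (100 ng/paw), dopamine (3 μg/paw) or dbcAMP (5 μg/paw). The 50% mechanical withdrawal threshold was measured by von Frey filaments, up-and-down method, before injection and 3 h after the stimulus; mean ± SEM, 5−8 animals.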

[5] = test system: Mus musculus; test: Antiinflammatory activity in Swiss mouse assessed as inhibition of carrageenan-induced paw edema administered as intraplantar injection pretreated for 1 hr followed by carrageenan challenge measured after 1 to 4 hrs; assay type: functional, organism-based; method in brief: as §1
[6] = test system: Mus musculus; test: Toxicity in Swiss mouse assessed as motor impairment at 15 pg/paw administered as intraplantar injection incubated for 3 hrs measured for 180 secs by rotarod test; assay type: organism-based; conditions: in vivo, other
Method in brief: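 Male Swiss mice were preselected for staying at least 60 s on a Rotarod at 22 rpm (one of three trials). They received intraplantar treatment (vehicle 20 μL of 0.1% Tween 20) and were tested on the Rotarod 3 h later for 180 s; mean ± SEM, n = 6.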

[7] = test system: Mus musculus; test: Antinociceptive activity in dopamine-induced Swiss mouse model of mechanical hyperalgesia at 15 pg/paw administered as intraplantar injection pretreated for 15 mins followed by dopamine challenge after 3 hrs by Von Frey filament assay; assay type: functional, organism-based; method in brief: as §2
[8] = test system: Mus musculus; test: Antinociceptive activity in PGE2-induced Swiss mouse model of mechanical hyperalgesia at 15 pg/paw administered as intraplantar injection pretreated for 15 mins followed by PGE2 challenge after 3 hrs by Von Frey filament assay; assay type: functional, organism-based; method in brief: as §2
[9] = organism: Mus musculus; test: Antinociceptive activity in Swiss mouse assessed as increase in thermal-stimulus induced paw withdrawal or licking latency at 15 pg/paw after 3 hrs by hot plate method; assay type: functional, organism-based
Method in brief: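 Male Swiss mice were preselected for a basal latency of 7−15 s on a 55 °C metal platform. They then received intraplantar treatment (vehicle 20 μL of 0.1% Tween 20) and were re-exposed at 3 h. The end point was paw withdrawal or licking, cutoff 30 s. Data are %MPE = (post − basal)/(cutoff − basal) × 100; mean ± SEM, n = 6.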

[10] = test system: Mus musculus; test: Antinociceptive activity in dopamine-induced Swiss mouse model of mechanical hyperalgesia at 320 ng/paw administered as intraplantar injection pretreated for 15 mins followed by dopamine challenge after 3 hrs by Von Frey filament assay; assay type: functional, organism-based; method in brief: as §2
[11] = test system: Mus musculus; test: Antinociceptive activity in PGE2-induced Swiss mouse model of mechanical hyperalgesia at 320 ng/paw administered as intraplantar injection pretreated for 15 mins followed by PGE2 challenge after 3 hrs by Von Frey filament assay; assay type: functional, organism-based; method in brief: as §2
[12] = test system: Mus musculus; test: Antinociceptive activity in dibutyryl cyclic AMP-induced Swiss mouse model of mechanical hyperalgesia at 320 ng/paw administered as intraplantar injection pretreated for 15 mins followed by dibutyryl cyclic AMP challenge after 3 hrs by Von Frey filament assay; assay type: functional, organism-based; method in brief: as §2

`CN1C(=O)CN=C(c2ccccc2)c2cc(Cl)ccc21` [DIAZEPAM] was tested, and the Activity [1] was “Toxic”.

With `C[C@@H]1C[C@H]2[C@@H]3CCC4=CC(=O)C=C[C@]4(C)[C@@]3(F)[C@@H](O)C[C@]2(C)[C@@]1(O)C(=O)CO` the inhibition [2] was “Active”.

In the case of `C=C1OC2=C(C(=O)C(=O)c3c(O)cccc32)C1(C)C`, the Activity [3] is reported as “Dose-dependent effect”, the Activity [4] is reported as “inactive” and the inhibition [5] is reported as “Dose-dependent effect”. For the same molecule, the Activity [6] was “Non-Toxic”, the Activity [7] was “Active” and the Activity [8] was “Active”. The Activity [9] was “inactive”.

For `Cc1c(N(C)CS(=O)(=O)O)c(=O)n(-c2ccccc2)n1C`, the Activity [10] was “Active”, the Activity [11] was “Active” and the Activity [12] was “Active”.
